# Data as given in ChEMBL document CHEMBL4613235, “A scaffold replacement approach towards new sirtuin 2 inhibitors” (Bioorg Med Chem, 2020).
# Columns and labels:
# [1] = molecular target: T1, NAD-dependent protein deacetylase sirtuin-2 (Homo sapiens) (UniProt Q8IXJ6); assay: (§1) Inhibition of recombinant GST-tagged human SIRT2 expressed in Escherichia coli at 200 uM using FLUOR DE LYS SIRT2 as substrate preincubated with substrate for 5 mins followed by enzyme addition and measured after 1 hr in presence of NAD+ by fluorescence based assay relative to control
# T1 sequence (whole entry): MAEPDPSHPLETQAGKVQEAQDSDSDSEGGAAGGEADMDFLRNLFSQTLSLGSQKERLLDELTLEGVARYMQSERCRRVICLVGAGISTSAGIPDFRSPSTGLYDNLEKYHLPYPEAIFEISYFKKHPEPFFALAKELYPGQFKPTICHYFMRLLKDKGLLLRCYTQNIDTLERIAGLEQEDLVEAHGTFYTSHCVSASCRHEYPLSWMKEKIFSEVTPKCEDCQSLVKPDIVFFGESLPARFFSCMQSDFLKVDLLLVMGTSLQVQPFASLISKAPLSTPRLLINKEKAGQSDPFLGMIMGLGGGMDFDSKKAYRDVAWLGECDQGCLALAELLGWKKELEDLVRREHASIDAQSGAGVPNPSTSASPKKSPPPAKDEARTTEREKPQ
# Outline: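 Fluor de Lys assay using GST-SIRT2 produced in-house and acetylated peptide substrate KI179 at 0.7 Km, with NAD+ at 0.9 Km in SIRT assay buffer. Buffer, substrate, NAD+ and compound in DMSO were preincubated 5 min at room temp; enzyme started the 1 h, 37 °C reaction. Developer with nicotinamide was added for 45 min at 37 °C; fluorescence read at ex 370/em 460 nm. SD, n = 3.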
# [2] = molecular target: T2, NAD-dependent protein deacetylase sirtuin-1 (Homo sapiens) (UniProt Q96EB6); assay: Inhibition of recombinant GST-tagged human SIRT1 at 200 uM using FLUOR DE LYS SIRT1 as substrate preincubated with substrate for 5 mins followed by enzyme addition and measured after 1 hr in presence of NAD+ by fluorescence based assay relative to control
# T2 sequence (whole entry): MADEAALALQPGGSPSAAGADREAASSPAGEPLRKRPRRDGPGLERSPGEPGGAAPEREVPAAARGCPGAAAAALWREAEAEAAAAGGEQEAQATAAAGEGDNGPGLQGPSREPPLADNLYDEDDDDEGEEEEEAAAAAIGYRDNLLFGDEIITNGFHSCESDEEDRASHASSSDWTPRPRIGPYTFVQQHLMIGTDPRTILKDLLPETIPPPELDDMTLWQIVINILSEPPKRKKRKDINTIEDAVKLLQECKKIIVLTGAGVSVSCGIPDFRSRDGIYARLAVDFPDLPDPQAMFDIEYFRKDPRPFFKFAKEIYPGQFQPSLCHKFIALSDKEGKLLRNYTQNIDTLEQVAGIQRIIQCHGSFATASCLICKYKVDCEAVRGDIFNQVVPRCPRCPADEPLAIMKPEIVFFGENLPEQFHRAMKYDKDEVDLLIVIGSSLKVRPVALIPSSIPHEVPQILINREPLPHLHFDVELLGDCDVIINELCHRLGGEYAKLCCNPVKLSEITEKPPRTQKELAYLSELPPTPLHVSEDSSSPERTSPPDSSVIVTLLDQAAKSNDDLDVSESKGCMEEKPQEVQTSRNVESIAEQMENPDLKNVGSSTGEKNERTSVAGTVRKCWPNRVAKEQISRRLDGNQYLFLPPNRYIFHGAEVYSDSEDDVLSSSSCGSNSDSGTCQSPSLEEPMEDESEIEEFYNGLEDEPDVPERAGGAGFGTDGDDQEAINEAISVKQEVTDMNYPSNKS
# Outline: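 Fluor de Lys assay using GST-SIRT1 produced in-house and acetylated peptide substrate KI177 at 0.7 Km, with NAD+ at 0.9 Km in SIRT assay buffer. Buffer, substrate, NAD+ and compound in DMSO were preincubated 5 min at room temp, then enzyme was added and run 1 h at 37 °C. Developer plus nicotinamide was added for 45 min at 37 °C. Read at ex 370/em 460 nm. SD, n = 3.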
# [3] = molecular target: T3, NAD-dependent protein deacetylase sirtuin-3, mitochondrial (Homo sapiens) (UniProt Q9NTG7); assay: as §1, with “recombinant N-terminal His-tagged” for “recombinant GST-tagged”, “human sirtuin 3 (102 to 399 residues)” for “human SIRT2”, “using fluor de lys” for “using FLUOR DE LYS”
# T3 sequence (whole entry): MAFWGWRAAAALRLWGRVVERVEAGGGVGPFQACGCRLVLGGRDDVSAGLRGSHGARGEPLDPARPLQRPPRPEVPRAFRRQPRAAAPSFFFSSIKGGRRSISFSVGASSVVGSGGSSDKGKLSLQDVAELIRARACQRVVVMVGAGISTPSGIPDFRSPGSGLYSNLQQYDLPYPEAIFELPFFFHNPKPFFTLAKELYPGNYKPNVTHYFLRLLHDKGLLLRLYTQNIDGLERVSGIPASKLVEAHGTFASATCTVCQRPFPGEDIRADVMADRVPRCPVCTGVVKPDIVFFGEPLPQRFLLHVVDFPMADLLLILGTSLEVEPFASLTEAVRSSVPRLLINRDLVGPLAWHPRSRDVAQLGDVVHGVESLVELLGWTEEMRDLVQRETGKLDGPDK
# Outline: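 Purchased recombinant His-SIRT3 was used with Fluor de Lys acetylated peptide substrate KI179 at 0.7 Km and NAD+ at 0.9 Km in SIRT assay buffer. Compound in DMSO was preincubated 5 min at room temp with buffer, substrate and NAD+; enzyme addition began the 1 h, 37 °C reaction. Developer with nicotinamide followed for 45 min at 37 °C; ex 370/em 460 nm read-out. SD, n = 3.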
SMILES,inhibition [1] [%],inhibition [2] [%],inhibition [3] [%]
O=C1c2ccc(Br)cc2S(=O)(=O)N1CCc1cccc(Br)c1,15,–,–
O=C1c2ccc(Br)cc2S(=O)(=O)N1CCc1cccc([N+](=O)[O-])c1,6.2,–,–
O=C1c2ccc(Br)cc2S(=O)(=O)N1CCc1ccc(O)cc1,12,5.2,15
O=S1(=O)N=C(CCc2ccc(Br)cc2)Nc2c(Br)cc(Br)cc21,10,–,–
CCCCCc1cc(=O)c2cc(Cl)cc(Br)c2o1,–,9.8,4.5
O=S1(=O)NC(CCc2cccc(Br)c2)Nc2c(Br)cc(Br)cc21 (centres undefined),59,9.7,9.9
O=c1ccc2cc(CCC3Nc4c(Br)cc(Br)cc4S(=O)(=O)N3)ccc2[nH]1 (centres undefined),74,25,28
CCCCCc1cc(=O)c2cc(Cl)cc(Br)c2[nH]1,26,–,–
O=c1cc(CCc2ccccc2)oc2c(Br)cc(Cl)cc12,75,–,–
O=S1(=O)N=C(CCc2ccccc2)Nc2c(Br)cc(Br)cc21,15,–,–
O=C1CCC(=O)N1CCN1C(=O)c2ccc(Br)cc2S1(=O)=O,13,–,–
O=S1(=O)N=C(CCc2cccc(Br)c2)Nc2c(Br)cc(Br)cc21,24,0,3.2
CCCCCN1C(=O)c2ccc(Br)cc2S1(=O)=O,6.9,–,–
CCCCCC1Nc2c(Br)cc(Br)cc2S(=O)(=O)N1 (centres undefined),32,4.4,5.8
O=c1cc(Cc2ccccc2)[nH]c2c(Br)cc(Cl)cc12,58,7.6,41
COC(=O)CCCCc1cc(=O)c2cc(Cl)cc(Br)c2[nH]1,53,–,–
O=C1c2ccc(Br)cc2S(=O)(=O)N1CCc1ccccc1,4.7,3.8,1.6

# Other lines, results leading:
inhibition [1] [%],inhibition [2] [%],inhibition [3] [%],SMILES
12,17,14,O=C1c2ccccc2S(=O)(=O)N1CCCc1cccnc1
34,–,–,CCCCCN1C(=O)c2ccccc2S1(=O)=O
29,–,–,CCCCC1=Cc2ccc(Br)cc2S(=O)(=O)N1
35,–,–,O=S1(=O)NC(CCc2ccccc2)=Cc2ccc(Br)cc21
13,8.7,7.2,CCOC(=O)CCCN1C(=O)c2ccccc2S1(=O)=O
47,4.6,54,O=S1(=O)NC(CCc2ccccc2)Nc2c(Br)cc(Br)cc21 (centres undefined)
12,–,–,CCCCC1=Cc2ccccc2S(=O)(=O)N1
34,14,14,O=C1c2ccccc2S(=O)(=O)N1CCc1ccccc1
15,–,–,O=S1(=O)NC(CCc2ccccc2)=Cc2ccccc21
